T cruzi repl = T. cruzi replication inhibition. T. cruzi beta-gal in NIH3T3, luminescence, 90 h. inhibition, % (test concentration not listed). hit rate 1.4% among 300,000. AID 1885;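 active means mean inhibition across valid replicates above about 55%, limit read from the data; inconclusive means mean below that limit but half or more replicates reach it; inactive means mean below it, under half of replicates reach it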;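 further: signal also drops with host cell toxicity which is not excluded here; higher percent means less beta-gal luminescence so fewer parasites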
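System – NIH/3T3 host cells with β-galactosidase reporter T. cruzi · Doses – single 50 nL compound addition per well in DMSO · Reagent – 5000 T. cruzi trypomastigotes/well · Medium – Low-serum DMEM with 2% FBS · Timing – ≥90 h infection period, 3 h prior cell attachment · Evaluation – parasite load inhibition, % · Technique – GalScreen luminescence, 60 min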
L major viab = Leishmania major promastigote growth inhibition; AID 1063; inhibition, % at 10 µM; Leishmania major promastigotes, resazurin fluorescence viability; hit rate 9% among 200,000; in the data active means inhibition above about 50%;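 further: promastigotes grown with compound for 44 hours at 28 °C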
PolyA inh = yeast polyadenylation inhibition; S. cerevisiae SKY197-pL101 polyadenylation reporter, beta-gal luminescence; efflux-impaired pdr1/pdr3 knockout yeast; score 100 = 6 SD above DMSO; activity score, % at 12 µM; hit rate 0.02% among 300,000; AID 1875;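 active means lowest replicate activity score at least 50, where 100 means six control SD above control mean; inconclusive means lowest score under 50 but half or more replicates reach 50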;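 further: yeast exposed to compound for 9 h at 30 °C; higher score means more reporter readthrough which indicates perturbed polyadenylation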
Calb FLC = C. albicans growth modulation with fluconazole | C. albicans CaCi-2 + fluconazole, Alamar Blue growth, 48 h | growth inhibition, % (test concentration not listed) | hit rate 0.57% among 300,000;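 active means growth inhibition above about 58% in most replicates, limit read from the data, passing the limit was not always enough; inconclusive means exactly half the replicates above a set limit; inactive means most replicates below a set limit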;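 further: all wells also contain fluconazole at 8 µg/ml as a sub-toxic cotreatment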
NALP1 yeast inh = inhibitors of NALP1 inflammasome in yeast; S. cerevisiae NALP1/ASC/caspase-1 growth, X-gal OD620, 72 h; inhibition, % at 10 µM; hit rate 0.61% among 280,000; AID 2071; in the data active means inhibition mostly above about 24%, no sharp cut-off; inactive means mostly below about 32%
NALP3 yeast inh = NALP3 inhibition in yeast; Yeast reconstituted NLRP3/ASC/caspase-1, beta-gal luminescence, 24 h; inhibition, % at 10 µM; hit rate 0.39% among 330,000; AID 2825;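 active means inhibition of 50% or more; inactive means inhibition below 50%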
Each line names hits and unclear results; the compound was inactive in the other large screens. Shown is part of a subset that was picked to be rich in hits.

NCCOc1ccc(C2CCCCC2)cc1	L major viab 100
O=S(=O)(c1ccc(Cl)nc1)N1CCOCC1	none (no result: T cruzi repl, L major viab, PolyA inh, Calb FLC, NALP1 yeast inh)
CCOc1ccc(C2SCC(=O)N2c2c(C)n(C)n(-c3ccccc3)c2=O)cc1 (configuration not stated)	none (no result: Calb FLC)
COc1ccc(NC(C)c2cc(Cl)ccc2O)cc1 (configuration not stated)	none
O=C(N=C1SCC(=O)N1c1ccccc1Cl)c1ccccc1	none
O=C(NCCCN1CCOCC1)c1ccc2c(c1)N(Cc1ccccc1)CCS2	none (no result: L major viab)
O=C(NN=C1CCCCC1)c1ccccc1-n1cccc1	none (no result: L major viab)
Clc1cccc(C[n+]2cc(-c3ccccc3)n3c2CCC3)c1	T cruzi repl 64, L major viab 99
Cc1ccccc1/C=C\c1nc2ccccc2c(=O)n1Cc1ccccc1	L major viab 99
CC1(C)CC(=O)c2c(nc(SCC(=O)Nc3nsc(-c4ccccc4)n3)c(C#N)c2-c2ccccc2)C1	L major viab 69.1
Cc1ccc(Nc2cc(C)nc3ncnn23)c(Cl)c1	none
O=c1c2ccccc2[nH]c(=S)n1-c1cccc(S(=O)(=O)N2CCCC2)c1	none
Cc1cccc(N(CC(=O)N/N=C/c2cc([N+](=O)[O-])ccc2Cl)S(C)(=O)=O)c1C	L major viab 86 (no result: Calb FLC)
Cc1onc(-c2c(F)cccc2Cl)c1C(=O)Nc1cccc(S(=O)(=O)NC2=NCCC2)c1	none (no result: L major viab, NALP1 yeast inh)
CCOC(=O)c1c(NC(=O)CN(CC)CC)sc2c1CCN(C(=O)OCC)C2	none
Cc1ccc(Sc2ncccc2C(=O)N(C)Cc2cccs2)c(C)c1	none (no result: L major viab)
O=C(CSc1ccc(Cl)cc1)Nc1ccccc1N1CCN(C(=O)c2ccccc2)CC1	L major viab 72
O=C1C=C(/C=C/c2ccccc2)C[C@@H](c2ccc3c(c2)OCO3)C1	none (no result: T cruzi repl, L major viab, PolyA inh, Calb FLC, NALP1 yeast inh)
C[n+]1c(/C=C/c2ccc3c(c2)OCO3)ccc2ccccc21	L major viab 77
CC(C(=O)NC1CCCC1)N1CCN(Cc2ccccc2)CC1 (configuration not stated)	L major viab 73
O=C(Nc1ccc(Cl)c(Cl)c1)Oc1ccc(NC(=O)c2ccco2)cc1	NALP1 yeast inh 100
CC1=CC(C)(C)N2C(=O)C3(SCC(=O)N3c3ccc(F)cc3)c3cc(C)cc1c32 (configuration not stated)	L major viab 92
COC(=O)c1ccc(Nc2cc(C)nc3ccccc23)cc1	none (no result: L major viab)
O=C(Nc1nc(-c2ccc3ccccc3c2)cs1)C1CCN(S(=O)(=O)c2cccs2)CC1	L major viab 91
O=C(CSc1nnc(-c2cccnc2)n1Cc1ccco1)c1ccccc1	none
Cc1nc2cc(-c3ccccc3)nn2c(C)c1CCC(=O)NC(C)c1ccc2c(c1)OCCO2 (configuration not stated)	L major viab 95
c1ccc(-n2cnnc2SCc2cn3ccsc3n2)cc1	none
COc1ccc(-n2c(=O)c3c4c(sc3n(Cc3cccc(F)c3)c2=O)CN(C(C)=O)CC4)c(OC)c1	none
Cn1c(=N)n(CC(=O)c2cccs2)c2ccccc21	none
CC1=C(C(=O)c2ccccc2)C(c2cn(-c3ccccc3)nc2-c2ccc(Cl)cc2)NC(=S)N1 (configuration not stated)	T cruzi repl 60, L major viab 100
COc1ccc(C(=O)NNC(=O)c2ccc3ccccc3c2O)cc1	none (no result: L major viab)
O=C(Nc1ccc2c(c1)OCO2)C1CCCCN1S(=O)(=O)c1ccccc1 (configuration not stated)	L major viab 65
Nc1cc(Cl)ccc1N1CCCCCC1	none
Cc1ccc(-c2ccc(C3C(C#N)=C(N)Oc4n[nH]c(C)c43)o2)cc1 (configuration not stated)	L major viab 101
COc1ccc(/C=C/C(=O)CC(O)(c2ccccc2)C(F)(F)F)cc1 (configuration not stated)	L major viab 98.3
CCOc1cc(C(=S)N2CCCCC2)ccc1OCC(=O)NCc1ccccc1	none
COc1cccc(NC(=O)COC(=O)Cc2ccc(Cl)cc2)c1	NALP1 yeast inh 30 (no result: T cruzi repl)
Cc1cnc(NC(=O)Cc2ccccc2Cl)s1	none (no result: L major viab)
COc1ccccc1C(CNC(=O)C1CC(=O)N(Cc2ccc(C)cc2)C1)N1CCCC1 (configuration not stated)	none (no result: L major viab, NALP1 yeast inh)
CCCNC(=O)NC(=O)COC(=O)c1cccc(NS(=O)(=O)c2ccc(F)c(F)c2)c1	L major viab 54.9
c1ccc(CCc2cc3ccccc3[nH]2)cc1	none (no result: T cruzi repl, L major viab, PolyA inh, Calb FLC, NALP1 yeast inh)
CCC1Nc2ncnc(N3CCN(c4ccccc4)CC3)c2N(Cc2ccc(Br)cc2)C1=O (configuration not stated)	T cruzi repl 58 (no result: L major viab, NALP1 yeast inh)
COc1ccc(-c2cc(C(F)(F)F)n3nc(C(=O)NCCCn4ccnc4)cc3n2)cc1	L major viab 90
CCC1=NN(C(=O)C(=O)Nc2ccc(Br)cc2)C(O)(C(F)(F)F)C1 (configuration not stated)	none
O=C1/C(=C/c2ccc(O)c(O)c2)SC(=S)N1Nc1ccccc1	L major viab 78, Calb FLC 114 (no result: NALP3 yeast inh)
CN(C)CCCN(C(=O)c1ccc(C(=O)c2ccccc2)cc1)c1nc2ccc(F)cc2s1	T cruzi repl 57 (no result: L major viab)
CCN(CC)c1ccc(NC(=O)c2cccnc2)cc1	none
COc1cc(C(C)=O)ccc1OCCN1CCC(Cc2ccccc2)CC1	L major viab 89.8
O=C(/C=C/c1ccc(Cl)cc1)NC(=S)NN1CCCCC1c1cccnc1 (configuration not stated)	L major viab 91
COCCNC(C)C(=O)Nc1ccc(Br)cc1 (configuration not stated)	none
CN(CCc1cnn(C)c1)Cc1cn[nH]c1-c1ccc(-c2ccccc2)cc1	L major viab 90
O=C(/C=C/c1ccccc1Cl)c1cccnc1	L major viab 98
CC(C)CC(=O)Nc1nnc(S(=O)(=O)Nc2ccccc2)s1	none (no result: L major viab)
CCCN(CCC)C(=O)c1cc([N+](=O)[O-])cc2c1-c1ccc([N+](=O)[O-])cc1C2=C(C#N)C#N	T cruzi repl 80 (no result: L major viab)
O=C1OC[C@H]2CCCN2C(=O)[C@@H](CC(=O)N(CCO)Cc2ccccc2)C/C=C\CC[C@H]1Cc1ccc(F)cc1	none (no result: T cruzi repl, L major viab, PolyA inh, Calb FLC, NALP1 yeast inh)
O=C(Cn1ncc(Cl)c(Cl)c1=O)N1CCOCC1	none
C=C(C)Cn1c(C)cc(C)c(S(=O)(=O)c2cccc(C)c2)c1=O	L major viab 95.9
CC(C)c1cc(C(=O)NNC(=S)NCc2ccco2)c(O)c(C(C)C)c1	none
CC(NC(=O)C(C)N1C(=O)C2C3CC(C(Br)C3Br)C2C1=O)c1ccccc1 (configuration not stated)	L major viab 82

Compound activity (PubChem)
